Test results: ChEMBL document CHEMBL3745632, “Development of a novel sulfonate ester-based prodrug strategy” (Bioorg Med Chem Lett, 2016); call rule not given here
One block for each compound: values may come before it.

Experiments:
[1] = Drug metabolism in HEPES buffer assessed as aeromonas proteolytica aminopeptidase-mediated 4-(trifluoromethyl)phenol formation at 200 uM by spectrophotometry; format: ADME; settings: vibrio proteolyticus
Method in brief: (§1)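 Each substrate (50 or 200 μM) was incubated with AAP (1.05 units/mL) in 50 mM HEPES (pH 8.0) containing 2% DMSO for varying periods. Release of the corresponding phenol was monitored over time.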

[2] = Drug metabolism in HEPES buffer assessed as aeromonas proteolytica aminopeptidase-mediated Isothiazolidine 1,1-dioxide formation at 200 uM by spectrophotometry; format: ADME; settings: vibrio proteolyticus
[3] = Dissociation constant, pKa of the compound; format: physicochemical
Serum [4] = assay: Metabolic stability in human serum assessed as compound decomposed at 5 mM by HPLC analysis; format: ADME; settings: 5000 µM
[5] = Metabolic stability in CD1 mouse liver S9 fraction assessed as compound remaining at 5 mM by HPLC analysis; format: ADME, subcellular; settings: read-out: Stability
[6] = Retention time of compound by HPLC analysis; format: physicochemical
[7] = Inhibition of aeromonas proteolytica aminopeptidase at 5 uM incubated at pH 8 and 30 degC followed by addition of 50 uM L-leucine-p-nitroanilide substrate by spectrophotometry; settings: vibrio proteolyticus, pH 8, 5 µM
Method in brief: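 The prodrug (5 μM) was preincubated with AAP (0.02 units/mL) at pH 8.0 and 30 °C for set times in 10 mM HEPES (pH 8.0) containing 2% DMSO. L-leucine-p-nitroanilide (50 μM) was then added, and its hydrolysis was followed at 25 °C by ΔAbs405 from released p-nitroaniline (ε405 = 10300). In the control, the prodrug was preincubated without enzyme, and AAP was added together with the substrate.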

[8] = Drug metabolism in HEPES buffer assessed as aeromonas proteolytica aminopeptidase-mediated compound hydrolysis at 1.3 mM by spectrophotometry; format: ADME; settings: vibrio proteolyticus, 1300 µM
[9] = Drug level in HEPES buffer treated with 200 uM (S)-4-(trifluoromethyl)phenyl 3-(2-amino-4-methylpentanamido)propane-1-sulfonate in presence of aeromonas proteolytica aminopeptidase by spectrophotometry; format: ADME; settings: vibrio proteolyticus; method in brief: as §1
[10] = Inhibition of aeromonas proteolytica aminopeptidase using L-leucine-p-nitroanilide as substrate by spectrophotometry; set-up: species or system Vibrio proteolyticus
[11] = Drug metabolism in HEPES buffer assessed as aeromonas proteolytica aminopeptidase-mediated 4-hydroxybenzenesulfonamide formation at 200 uM by spectrophotometry; format: ADME; settings: vibrio proteolyticus; method in brief: as §1
[12] = Drug metabolism in HEPES buffer assessed as aeromonas proteolytica aminopeptidase-mediated 5-chloroquinolin-8-yl 3-chloropropane-1-sulfonate formation at 2 mM after 12 hrs by spectrophotometry; format: ADME; settings: vibrio proteolyticus, 2000 µM
[13] = Drug metabolism in HEPES buffer assessed as aeromonas proteolytica aminopeptidase-mediated 5-chloroquinolin-8-yl 4-chlorobutane-1-sulfonate formation at 2 mM after 12 hrs by spectrophotometry; format: ADME; settings: vibrio proteolyticus, 2000 µM
[14] = Metabolic stability in human serum assessed as compound decomposed at 5 mM after 24 hrs by HPLC analysis; format: ADME; settings: read-out: Drug metabolism
[15] = Drug metabolism in HEPES buffer assessed as aeromonas proteolytica aminopeptidase-mediated 2-methylquinolin-8-ol formation at 2 mM after 12 hrs by spectrophotometry; format: ADME; settings: vibrio proteolyticus, 2000 µM
[16] = Drug metabolism in HEPES buffer assessed as aeromonas proteolytica aminopeptidase-mediated Isothiazolidine 1,1-dioxide formation at 2 mM after 12 hrs by spectrophotometry; format: ADME; settings: vibrio proteolyticus, 2000 µM
[17] = Drug metabolism in HEPES buffer assessed as aeromonas proteolytica aminopeptidase-mediated 2-methylquinolin-8-ol formation at 50 uM by spectrophotometry; format: ADME; settings: vibrio proteolyticus; method in brief: as §1
[18] = Drug metabolism in HEPES buffer assessed as aeromonas proteolytica aminopeptidase-mediated Isothiazolidine 1,1-dioxide formation at 50 uM by spectrophotometry; format: ADME; settings: vibrio proteolyticus
Serum [19] = assay: Drug metabolism in human serum assessed as 2-methylquinolin-8-ol formation at 5 mM after 24 hrs by HPLC analysis; format: ADME, cell-free; settings: 5000 µM
Serum [20] = assay: Drug metabolism in human serum assessed as 2-methylquinolin-8-yl 3-aminopropane-1-sulfonate formation at 5 mM after 24 hrs by HPLC analysis; format: ADME, cell-free; settings: 5000 µM
[21] = Drug metabolism in CD1 mouse S9 fraction assessed as 2-methylquinolin-8-yl 3-aminopropane-1-sulfonate formation at 5 mM after 3 hrs by HPLC analysis; format: ADME, Liver; settings: s9, 3 h, 5000 µM
[22] = Drug metabolism in HEPES buffer assessed as aeromonas proteolytica aminopeptidase-mediated compound hydrolysis at 2 mM by spectrophotometry; format: ADME; settings: vibrio proteolyticus, 2000 µM
[23] = Drug level in HEPES buffer treated with 2 mM (S)-2-methylquinolin-8-yl 3-(2-amino-4-methylpentanamido)propane-1-sulfonate for 12 hrs in presence of aeromonas proteolytica aminopeptidase by spectrophotometry; format: ADME; settings: vibrio proteolyticus
[24] = Drug level in HEPES buffer treated with 50 uM (S)-2-methylquinolin-8-yl 3-(2-amino-4-methylpentanamido)propane-1-sulfonate in presence of aeromonas proteolytica aminopeptidase by spectrophotometry; format: ADME; settings: vibrio proteolyticus; method in brief: as §1
[25] = Drug level in HEPES buffer treated with 200 uM (S)-4-chlorophenyl 3-(2-amino-4-methylpentanamido)propane-1-sulfonate in presence of aeromonas proteolytica aminopeptidase by spectrophotometry; format: ADME; settings: vibrio proteolyticus
Method in brief: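 Compound at 200 μM incubated for a given period with Aeromonas proteolytica aminopeptidase (1.05 units/mL) in 50 mM HEPES, pH 8.0, containing 2% DMSO. Liberation of the corresponding phenol was followed over time to evaluate the intramolecular cyclization rate k₂.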

[26] = Drug level in HEPES buffer treated with 200 uM (S)-4-sulfamoylphenyl 3-(2-amino-4-methylpentanamido)propane-1-sulfonate in presence of aeromonas proteolytica aminopeptidase by spectrophotometry; format: ADME; settings: vibrio proteolyticus; method in brief: as §1
[27] = Drug metabolism in HEPES buffer assessed as aeromonas proteolytica aminopeptidase-mediated 4-chlorophenol formation at 200 uM by spectrophotometry; format: ADME; settings: vibrio proteolyticus; method in brief: as §1
Serum [28] = assay: Drug level in human serum treated with 5 mM (S)-2-methylquinolin-8-yl 3-(2-amino-4-methylpentanamido)propane-1-sulfonate after 24 hrs by HPLC analysis; format: ADME, cell-free
Liver = assay: Drug level in CD1 mouse liver S9 fraction treated with 5 mM (S)-2-methylquinolin-8-yl 3-(2-amino-4-methylpentanamido)propane-1-sulfonate after 3 hrs by HPLC analysis; format: ADME, subcellular; settings: s9, 3 h

Structure (SMILES): CC(C)C[C@H](N)C(=O)NCCCS(=O)(=O)Oc1ccc(C(F)(F)F)cc1
Drug metabolism [1]: metabolite_detected
Drug metabolism [2]: metabolite_detected
pKa [3]: 8.9

Structure (SMILES): Cc1ccc2cccc(OS(=O)(=O)CCCN=[N+]=[N-])c2n1
Stability (Serum [4]): Stable
remaining [5]: 88%
Retention_time [6]: 17.5 min

Structure (SMILES): Oc1ccc(C(F)(F)F)cc1
Drug metabolism [9]: metabolite_detected

Structure (SMILES): Oc1ccc(Cl)c2cccnc12 [CLOXYQUIN]
Ki [10]: 190 nM

Structure (SMILES): CC(C)C[C@H](N)C(=O)NCCCS(=O)(=O)Oc1ccc(S(N)(=O)=O)cc1
Drug metabolism [11]: metabolite_detected
Drug metabolism [2]: metabolite_detected
pKa [3]: 8.3

Structure (SMILES): O=S1(=O)CCCN1
Drug metabolism [23]: metabolite_detected
Drug metabolism [24]: metabolite_detected
Drug metabolism [25]: metabolite_detected
Drug metabolism [9]: metabolite_detected
Drug metabolism [26]: metabolite_detected

Structure (SMILES): Cc1ccc2cccc(O)c2n1 [8-HYDROXY QUINALDINE]
Drug metabolism [23]: metabolite_detected
Drug metabolism (Serum [28]): metabolite_detected
Drug metabolism [24]: metabolite_detected
Retention_time [6]: 4.6 min

Structure (SMILES): NS(=O)(=O)c1ccc(O)cc1
Drug metabolism [26]: metabolite_detected

Structure (SMILES): Oc1ccc(Cl)cc1 [PARACHLOROPHENOL]
Drug metabolism [25]: metabolite_detected

Continued, values first:

inhibition (INH) [7]: Active
Structure (SMILES): CC(C)C[C@H](N)C(=O)NCCCS(=O)(=O)Oc1ccc(Cl)c2cccnc12

inhibition (INH) [7]: Active
Structure (SMILES): CC(C)C[C@H](N)C(=O)NCCCCS(=O)(=O)Oc1ccc(Cl)c2cccnc12

Drug metabolism [8]: metabolite_detected
Structure (SMILES): Cc1ccc2cccc(OS(=O)(=O)CCNC(=O)[C@@H](N)CC(C)C)c2n1

Drug metabolism [12]: metabolite_notdetected
Drug metabolism [13]: metabolite_notdetected
metabolised at 24 h, 5000 µM [14]: 35%
Drug metabolism [15]: metabolite_detected
Drug metabolism [16]: metabolite_detected
Drug metabolism [17]: metabolite_detected
Drug metabolism [18]: metabolite_detected
pKa [3]: 10.9
Drug metabolism (Serum [19]): metabolite_detected
Drug metabolism (Serum [20]): metabolite_detected
Drug metabolism [21]: metabolite_detected
Retention_time [6]: 21 min
Structure (SMILES): Cc1ccc2cccc(OS(=O)(=O)CCCNC(=O)[C@@H](N)CC(C)C)c2n1

Drug metabolism [22]: metabolite_detected
Structure (SMILES): Cc1ccc2cccc(OS(=O)(=O)CCCCNC(=O)[C@@H](N)CC(C)C)c2n1

Drug metabolism [27]: metabolite_detected
Drug metabolism [2]: metabolite_detected
pKa [3]: 9.6
Structure (SMILES): CC(C)C[C@H](N)C(=O)NCCCS(=O)(=O)Oc1ccc(Cl)cc1

Drug metabolism (Serum [28]): metabolite_detected
Drug metabolism (Liver): metabolite_detected
Retention_time [6]: 6.5 min
Structure (SMILES): Cc1ccc2cccc(OS(=O)(=O)CCCN)c2n1
